Activity calls are given as the source filed them. No cut-off for these calls is given here.
What was measured:
Vasopressin V2 receptor [1] = molecular target: T1, Vasopressin V2 receptor (Homo sapiens, UniProt P30518); assay: Activity at human vasopressin V2 receptor expressed in CHO cells by cAMP dynamic 2 assay
[2] = molecular target: T2, Oxytocin receptor (Homo sapiens) (UniProt P30559); assay: Activity at human oxytocin receptor expressed in CHO cells assessed as inositol phosphate accumulation at 1 uM; format: functional, cell-based
T2 sequence (whole entry): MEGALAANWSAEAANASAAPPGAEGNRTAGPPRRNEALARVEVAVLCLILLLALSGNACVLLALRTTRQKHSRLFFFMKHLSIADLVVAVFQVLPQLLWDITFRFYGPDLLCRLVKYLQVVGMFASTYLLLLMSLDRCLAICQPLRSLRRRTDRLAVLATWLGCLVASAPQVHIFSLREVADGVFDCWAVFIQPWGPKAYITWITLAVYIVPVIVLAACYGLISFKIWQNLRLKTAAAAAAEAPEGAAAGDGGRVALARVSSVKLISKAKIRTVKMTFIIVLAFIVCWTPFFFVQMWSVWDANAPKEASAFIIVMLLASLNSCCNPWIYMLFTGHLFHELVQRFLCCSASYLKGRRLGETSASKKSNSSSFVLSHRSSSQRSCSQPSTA
In short: (§1)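 Agonist mode on CHO cells stably expressing human OT receptor: 30 min at 37 °C with ligand, 10 fM–100 μM, ≤1% final DMSO. IP1 accumulation was read by IP-One HTRF, ΔF from the 665/620 ratio. K_act is the EC50 from the sigmoidal fit. Emax is % of the 1 μM OT maximal response. Single-concentration lines are % of OT maximum, n = 2. Mean of ≥3 experiments in triplicate.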

Oxytocin receptor [3] = molecular target: T3, Oxytocin receptor (Homo sapiens, UniProt P30559); assay: Activity at human oxytocin receptor expressed in CHO cells by NFAT-luciferase gene reporter assay; format: cell-based
T3 sequence (P30559 whole entry): T2 sequence (whole entry)

Vasopressin V2 receptor [4] = molecular target: T1, Vasopressin V2 receptor; assay: Displacement of [3H]AVP from human vasopressin V2 receptor expressed in CHO cells; format: cell-based
In short: (§2)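 Membranes came from CHO cells stably expressing the human receptor; OT-R and V1a-R cells were treated overnight with 5 mM butyrate. Membrane protein was 10–15 μg (OT, V1a) or 5 μg (V2), incubated 30 min at 30 °C in 50 mM Tris-HCl, 5 mM MgCl2, 1 mg/mL BSA, pH 7.4, with 1–2 nM [3H]AVP and competitor 0.1 pM–100 μM. Nonspecific binding: 10 μM AVP. Filtration, then Ki via Cheng–Prusoff. Mean ± SEM of ≥3 experiments in triplicate.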

Vasopressin V2 receptor [5] = molecular target: T1, Vasopressin V2 receptor; assay: Activity at human vasopressin V2 receptor expressed in CHO cells assessed as cAMP accumulation at 1 uM; format: functional, cell-based
In short: (§3)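 V2-R agonism in CHO cells at 1000 cells/well, stimulated 30 min at 37 °C in D-MEM containing 0.1 mM Ro-20-1724 and 1 mg/mL BSA. cAMP was read by cAMP dynamic 2 HTRF. K_act from the sigmoidal fit. Emax is % of the 0.1 μM AVP response. Single-concentration values are % of AVP maximum.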

Oxytocin receptor [6] = molecular target: T3, Oxytocin receptor; assay: Displacement of [3H]AVP from human oxytocin receptor expressed in CHO cells; format: cell-based
In short: as §2

Vasopressin V1a receptor [7] = molecular target: T4, Vasopressin V1a receptor (Homo sapiens, UniProt P37288); assay: Activity at human vasopressin V1a receptor expressed in CHO cells assessed as inositol phosphate accumulation at 1 uM; format: functional, cell-based
In short: (§4)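 Human V1a-expressing CHO cells, 80000 cells/well, exposed to ligand for 30 min at 37 °C. IP1 was measured by HTRF IP-One. EC50 (K_act) from the dose–response curve. Emax is relative to the 1 μM AVP maximum. Weak responses are reported as % of AVP maximum at 1 μM ligand.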
Target sequence in this assay (P37288 whole entry, looked up): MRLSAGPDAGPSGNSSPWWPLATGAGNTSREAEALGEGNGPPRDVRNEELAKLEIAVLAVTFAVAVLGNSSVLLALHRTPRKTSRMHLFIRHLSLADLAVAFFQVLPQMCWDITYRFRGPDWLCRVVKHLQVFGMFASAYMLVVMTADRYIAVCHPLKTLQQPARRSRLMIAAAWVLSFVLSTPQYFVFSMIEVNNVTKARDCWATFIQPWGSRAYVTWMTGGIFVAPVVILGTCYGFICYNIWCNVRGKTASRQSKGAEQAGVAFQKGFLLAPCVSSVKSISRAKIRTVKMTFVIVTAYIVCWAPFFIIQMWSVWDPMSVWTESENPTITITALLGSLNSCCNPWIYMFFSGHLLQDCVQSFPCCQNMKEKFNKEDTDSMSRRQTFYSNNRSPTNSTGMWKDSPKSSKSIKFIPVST

Vasopressin V1a receptor [8] = molecular target: T4, Vasopressin V1a receptor; assay: Activity at human vasopressin V1a receptor expressed in CHO cells by NFAT-luciferase gene reporter assay; format: cell-based
Vasopressin V2 receptor [9] = molecular target: T1, Vasopressin V2 receptor; assay: Activity at human vasopressin V2 receptor expressed in CHO cells assessed as inhibition of agonist-induced cAMP accumulation; format: functional, cell-based
Vasopressin V1a receptor [10] = molecular target: T4, Vasopressin V1a receptor; assay: Activity at human vasopressin V1a receptor expressed in CHO cells assessed as inhibition of agonist-induced inositol phosphate accumulation; format: functional, cell-based
In short: (§5)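 Human V1a receptor in stably transfected CHO cells, seeded at 80000 cells/well overnight. Cells were preincubated 10 min at 37 °C with ligand (10 fM–100 μM, ≤1% final DMSO), then challenged with 2 nM AVP for 30 min. IP1 was read by IP-One HTRF. K_inact was derived by Cheng–Prusoff-type correction using AVP K_act 1.20 nM. Fixed-concentration lines are % inhibition, n = 2.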
Target sequence in this assay (P37288 whole entry, looked up): as above

[11] = molecular target: T2, Oxytocin receptor (Homo sapiens); assay: Activity at human oxytocin receptor expressed in CHO cells assessed as inhibition of agonist-induced inositol phosphate accumulation; format: functional, cell-based
Vasopressin V1a receptor [12] = molecular target: T4, Vasopressin V1a receptor; assay: Displacement of [3H]AVP from human vasopressin V1a receptor expressed in CHO cells; format: cell-based
In short: as §2
Target sequence in this assay (P37288 whole entry): as the sequence (P37288 whole entry, looked up) above

Vasopressin V2 receptor [13] = molecular target: T1, Vasopressin V2 receptor; assay: Activity at human vasopressin V2 receptor expressed in CHO cells assessed as cAMP accumulation; format: functional, cell-based
In short: as §3

[14] = molecular target: T2, Oxytocin receptor (Homo sapiens); assay: Activity at human oxytocin receptor expressed in CHO cells assessed as inositol phosphate accumulation; format: functional, cell-based
In short: as §1

Vasopressin V2 receptor [15] = molecular target: T1, Vasopressin V2 receptor; assay: Activity at human vasopressin V2 receptor expressed in CHO cells assessed as inhibition of agonist-induced cAMP accumulation at 1 uM; format: functional, cell-based
Vasopressin V1a receptor [16] = molecular target: T4, Vasopressin V1a receptor; assay: Activity at human vasopressin V1a receptor expressed in CHO cells assessed as inhibition of agonist-induced inositol phosphate accumulation at 1 uM; format: functional, cell-based; set-up: scale not given: the % may be the effect or the level left
In short: as §5
Target sequence in this assay (P37288 whole entry, looked up): as above

[17] = molecular target: T2, Oxytocin receptor (Homo sapiens); assay: Activity at human oxytocin receptor expressed in CHO cells assessed as inositol phosphate accumulation up to 100 uM; format: functional, cell-based
In short: as §1

Vasopressin V2 receptor [18] = molecular target: T1, Vasopressin V2 receptor; assay: Activity at human vasopressin V2 receptor expressed in CHO cells assessed as inhibition of agonist-induced cAMP accumulation at 10 uM; format: functional, cell-based
[19] = molecular target: T2, Oxytocin receptor (Homo sapiens); assay: Activity at human oxytocin receptor expressed in CHO cells assessed as inhibition of agonist-induced inositol phosphate accumulation at 10 uM; format: functional, cell-based; set-up: scale not given: the % may be the effect or the level left
[20] = molecular target: T2, Oxytocin receptor (Homo sapiens); assay: Activity at human oxytocin receptor expressed in CHO cells assessed as inositol phosphate accumulation up to 10 uM; format: functional, cell-based
In short: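 CHO cells stably expressing human OT receptor, seeded 80000 cells/well overnight at 37 °C. Ligands 10 fM to 100 μM (≤1% DMSO) in IP-One stimulation buffer, 30 min at 37 °C with 5% CO₂. IP₁ read by HTRF at 665/620 nm. EC50 (K_act) from sigmoidal curves; Emax as % of 1 μM OT maximum. Triplicate wells, ≥3 experiments.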

[21] = molecular target: T2, Oxytocin receptor (Homo sapiens); assay: Activity at human oxytocin receptor expressed in CHO cells assessed as inhibition of agonist-induced inositol phosphate accumulation at 1 uM; format: functional, cell-based; set-up: scale not given: the % may be the effect or the level left
Vasopressin V1a receptor [22] = molecular target: T4, Vasopressin V1a receptor; assay: Activity at human vasopressin V1a receptor expressed in CHO cells assessed as inositol phosphate accumulation; format: functional, cell-based
In short: as §4
Target sequence in this assay (P37288 whole entry, looked up): as above

T1 sequence (P30518 whole entry): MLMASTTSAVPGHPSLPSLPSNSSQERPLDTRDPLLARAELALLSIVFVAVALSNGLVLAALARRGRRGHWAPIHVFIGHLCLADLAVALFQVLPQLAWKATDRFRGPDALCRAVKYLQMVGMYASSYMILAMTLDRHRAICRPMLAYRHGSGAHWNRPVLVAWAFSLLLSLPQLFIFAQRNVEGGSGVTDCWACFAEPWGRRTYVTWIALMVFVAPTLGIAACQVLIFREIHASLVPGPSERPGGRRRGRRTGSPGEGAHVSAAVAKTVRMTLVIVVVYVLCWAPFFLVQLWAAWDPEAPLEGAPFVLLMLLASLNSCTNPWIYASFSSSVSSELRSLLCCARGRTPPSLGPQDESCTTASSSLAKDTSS

Structure (SMILES)	Ki (Vasopressin V2 receptor [4]; read-out: Ki) [nM]	Activity (Vasopressin V2 receptor [5])	Ki (Oxytocin receptor [6]; read-out: Ki) [nM]	Activity (Vasopressin V1a receptor [7])	Kinact (Vasopressin V2 receptor [9])	Kinact (Vasopressin V1a receptor [10]) [nM]	Kinact [11] [nM]	Ki (Vasopressin V1a receptor [12]; read-out: Ki) [nM]	Emax (Vasopressin V2 receptor [5]) [%]	Activity (Vasopressin V2 receptor [15])	Activity (Vasopressin V1a receptor [16])	Activity [19]	Activity [21]	other results
O=C(Nc1ccc(C(=O)N2CCCCc3ccccc32)cc1)c1ccccc1-c1ccccc1	0.57	inactive	109	inactive	0.096 nM	63	171	2.74	–	–	–	–	–	EC50 (Vasopressin V2 receptor [1]): 7.6 nM; Activity [2]: inactive; EC50 (Oxytocin receptor [3]): 63 nM; EC50 (Vasopressin V1a receptor [8]): 14 nM
Cc1ccn(-c2ccc(C(=O)N3Cc4cnn(C)c4Nc4ccccc43)c(Cl)c2)n1	29	–	17	inactive	–	13	69	27	94	inactive	–	–	–	Kact (Vasopressin V2 receptor [13]): 8.4 nM; Activity [14]: inactive
Cc1ccn(-c2ccc(C(=O)N3Cc4cccn4Cc4ccccc43)c(Cl)c2)n1	50	–	199	inactive	–	–	488	344	75	inactive	33%	–	–	EC50 (Vasopressin V2 receptor [1]): 39.9 nM; Activity [2]: inactive; EC50 (Oxytocin receptor [3]): 125 nM; EC50 (Vasopressin V1a receptor [8]): 465 nM; Kact (Vasopressin V2 receptor [13]): 9.5 nM
Cc1cc(C(=O)N2Cc3cccn3Cc3ccccc32)ccc1CNC(=O)N1CCC[C@H]1C(=S)N1CCCN(C)CC1	3400	–	2500	inactive	–	754	–	> 1000	9	–	–	11%	–	Emax [2]: 50.6%; Kact [14]: 110 µM; Activity [17]: inactive; Inhibition (Vasopressin V2 receptor [18]): 43%
Cc1ccn(-c2ccc(C(=O)N3Cc4cnn(C)c4Nc4ccccc43)cc2C)n1	913	inactive	27.8	inactive	253 nM	32.5	14.8	18	–	–	–	–	–	–
Cc1cc(C(=O)N2Cc3cnn(C)c3Nc3ccccc32)ccc1NC(=O)c1ccccc1-c1ccccc1	6.4	inactive	111	inactive	1.1 nM	412	557	37	–	–	–	–	–	Activity [20]: inactive
COc1cc(OC2CCN(C(C)=O)CC2)ccc1C(=O)N1CCC(N2C(=O)OCc3ccccc32)CC1	–	inactive	–	inactive	inactive	–	–	–	–	–	18%	–	–	EC50 (Vasopressin V2 receptor [1]): 37000 nM; Activity [2]: inactive; EC50 (Oxytocin receptor [3]): 4.6 nM; Ki (Vasopressin V2 receptor [4]; cho): Not Active; Ki (Oxytocin receptor [6]; cho): Not Active; EC50 (Vasopressin V1a receptor [8]): 3200 nM; Ki (Vasopressin V1a receptor [12]; cho): Not Active
Cc1cc(C(=O)N2CCC(N3C(=O)OCc4ccccc43)CC2)ccc1CNC(=O)N1CCC[C@H]1C(=S)N1CCCN(C)CC1	–	inactive	245	inactive	–	–	383	> 5000	–	inactive	inactive	–	–	Activity [20]: inactive
Cc1cc(C(=O)N2Cc3cnn(C)c3Nc3ccccc32)ccc1CNC(=O)N1CCCC1	> 1000	–	> 1000	inactive	–	187	–	167	20	–	–	inactive	37%	Kinact (Vasopressin V2 receptor [15]): inactive
CC(=O)NCc1ccc(C(=O)N2Cc3cnn(C)c3Nc3ccccc32)cc1C	–	–	> 5000	inactive	–	–	–	> 5000	–	–	27%	inactive	inactive	–
Cc1cc(C(=O)N2Cc3cnn(C)c3Nc3ccccc32)ccc1CNC(=O)N1CCC[C@H]1C(=S)N1CCCN(C)CC1	> 1000	–	147	–	–	271	–	330	84	inactive	–	–	16%	Emax [2]: 58%; Activity (Vasopressin V1a receptor [8]): inactive; Kact (Vasopressin V2 receptor [13]): 599 nM; Kact [14]: 0.667 µM; Activity (Vasopressin V1a receptor [22]): inactive
Cc1cc(C(=O)N2Cc3cnn(C)c3Nc3ccccc32)ccc1CNC(=O)N(C)C	> 1000	–	> 5000	inactive	–	134	–	170	16	–	–	inactive	30%	–
